Test results as given in ChEMBL document CHEMBL4673249, “Anticancer Effects of Honokiol via Mitochondrial Dysfunction Are Strongly Enhanced by the Mitochondria-Targeting Carrier Berberine” (J Med Chem, 2020).
Calls of active or inactive are those of the source. The rule behind the calls is not given here.

Assays:
[1] = tested on: HepG2; experiment: Induction of apoptosis in human HepG2 cells after 24 hrs by annexin V/propidium iodide staining based flow cytometric analysis; assay type: functional, cell-based; details: dose 1-4 µM
[2] = Selectivity ratio of IC50 for antiproliferative activity against human L02 cells to IC50 for antiproliferative activity human HepG2 cells; assay type: toxicity, cell-based; details: L02 cells and HepG2 cells, read-out: Ratio IC50
Summary of the method: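 MTT assay after 48 h drug exposure. Cells seeded overnight, MTT (5 mg/mL stock) added for 4 h at 37 °C, formazan dissolved in DMSO, absorbance read at 570 nm. IC50 taken from viability, repeated in triplicate, and the IC50 ratio calculated.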

[3] = tested on: HepG2; experiment: Induction of autophagy in human HepG2 cells assessed as effect on P62 protein expression at 3 uM after 24 hrs by Western blot analysis; assay type: functional, cell-based
Summary of the method: (§1)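 HepG2 cells lysed in RIPA on ice for 20 min; protein measured by BCA. Lysates run on 10% SDS-PAGE and transferred to PVDF. Membranes blocked in 5% nonfat milk/TBST for 2 h, incubated with primary antibodies overnight at 4 °C, then HRP secondary antibody; bands detected by ECL.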

[4] = tested on: HepG2; experiment: Induction of apoptosis in human HepG2 cells assessed as viable cells at 1 uM after 24 hrs by annexin V/propidium iodide staining based flow cytometric analysis (reference value: 95.3%); assay type: functional; details: read-out: Activity
[5] = tested on: HepG2; experiment: Induction of apoptosis in human HepG2 cells assessed as viable cells at 4 uM after 24 hrs by annexin V/propidium iodide staining based flow cytometric analysis (reference value: 95.3%); assay type: functional; details: read-out: Activity
[6] = tested on: L02; experiment: Antiproliferative activity against human L02 cells assessed as reduction in cell viability after 48 hrs by MTT assay; assay type: cell-based; details: L02, 48 h
Summary of the method: (§2)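 Cell lines grown at 37 °C in 5% CO2: A2780, A549, HL7702 and PC3 in RPMI 1640; HT29 in McCoy's 5A; HepG2 and PANC-1 in DMEM; all media with 10% FBS and penicillin/streptomycin. Cells seeded and left overnight, then exposed to compound for 48 h. MTT (5 mg/mL solution) added for 4 h at 37 °C, formazan dissolved in DMSO, absorbance read at 570 nm. IC50 taken from viability; run in triplicate.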

[7] = tested on: HepG2; experiment: Induction of apoptosis in human HepG2 cells assessed as early apoptotic cells at 4 uM after 24 hrs by annexin V/propidium iodide staining based flow cytometric analysis (reference value: 1.29%); assay type: functional
[8] = tested on: HepG2; experiment: Induction of apoptosis in human HepG2 cells assessed as necrotic cells at 4 uM after 24 hrs by annexin V/propidium iodide staining based flow cytometric analysis (reference value: 0.11%); assay type: functional
[9] = tested on: HepG2; experiment: Induction of morphological changes in human HepG2 cells assessed as accumulation of vacuoles at 3 uM after 24 hrs in presence of Nec-1 by microscopic method; assay type: functional, cell-based
Summary of the method: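 HepG2 cells pretreated with necrostatin-1 (30 μM, 2 h), then exposed to 3 μM compound. Vacuoles imaged by optical microscopy after 24 h.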

[10] = tested on: HepG2; experiment: Induction of apoptosis in human HepG2 cells assessed as late apoptotic cells at 4 uM after 24 hrs in presence of z-VAD-fmk by annexin V/propidium iodide staining based flow cytometric analysis (reference value: 6.21%); assay type: functional
[11] = tested on: HepG2; experiment: Induction of cell death in human HepG2 cells at 3 uM after 12 hrs in presence of Nec-1 by MTT assay; assay type: functional, cell-based
Summary of the method: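 HepG2 cells pretreated with Nec-1 (30 μM) for 2 h, then given 3 μM. Viability measured by MTT with absorbance read at 570 nm.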

[12] = tested on: HepG2; experiment: Antitumour activity against human HepG2 cells xenografted in AB zebrafish assessed as inhibition of cell growth at 0.8 to 2.4 uM after 48 hrs by cell tracker CM-Dil based laser confocal microscopic method; assay type: functional; details: dose 0.8-2.4 µM
Summary of the method: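 Wild-type AB zebrafish embryos raised at 28 °C in embryo medium (5.0 mM NaCl, 0.17 mM KCl, 0.4 mM CaCl2, 0.16 mM MgSO4). HepG2 cells labelled with CM-DiI, microinjected into 2-day-old larvae. At 4 h post-injection, larvae with the same injection spot were grouped (about 15–20 per group, three wells each). Exposed to 0.8, 1.6 or 2.4 μM in the water for 48 h; doxorubicin 1.0 μM as reference. Tumour fluorescence intensity measured by confocal microscopy.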

[13] = tested on: PANC-1; experiment: Antiproliferative activity against human PANC1 cells assessed as reduction in cell viability after 48 hrs by MTT assay; assay type: functional, cell-based; details: PANC-1, 48 h; summary of the method: as §2
[14] = tested on: HepG2; experiment: Induction of mitochondrial dysfunction in human HepG2 cells assessed as […] at 1 to 4 uM after 24 hrs by JC-1 staining based flow cytometric analysis; assay type: functional, cell-based; details: dose 1-4 µM
[15] = tested on: HepG2; experiment: Induction of apoptosis in human HepG2 cells assessed as early apoptotic cells at 2 uM after 24 hrs by annexin V/propidium iodide staining based flow cytometric analysis (reference value: 1.29%); assay type: functional
[16] = tested on: HepG2; experiment: Induction of apoptosis in human HepG2 cells assessed as increase in cleaved-PARP protein expression at 1 to 4 uM after 24 hrs by Western blot analysis; assay type: functional, cell-based; details: dose 1-4 µM; summary of the method: as §1
[17] = tested on: HepG2; experiment: Induction of morphological changes in human HepG2 cells assessed as accumulation of cytoplasmic vacuoles at 4 uM after 24 hrs by optical microscopic method; assay type: functional, cell-based
Summary of the method: (§3)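 Cells grown at 37 °C, 5% CO2 in media with 10% FBS and penicillin/streptomycin, then treated with compound. Cytoplasmic vacuoles judged by optical microscopy. Time course at 4 μM, or 10 h exposure across increasing concentrations.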

[18] = tested on: HepG2; experiment: Induction of apoptosis in human HepG2 cells assessed as increase in cleaved-caspase 9 protein expression at 1 to 4 uM after 24 hrs by Western blot analysis; assay type: functional, cell-based; details: dose 1-4 µM; summary of the method: as §1
[19] = tested on: HepG2; experiment: Induction of apoptosis in human HepG2 cells assessed as necrotic cells at 2 uM after 24 hrs by annexin V/propidium iodide staining based flow cytometric analysis (reference value: 0.11%); assay type: functional
[20] = tested on: HepG2; experiment: Induction of apoptosis in human HepG2 cells assessed as early apoptotic cells at 1 uM after 24 hrs by annexin V/propidium iodide staining based flow cytometric analysis (reference value: 1.29%); assay type: functional
[21] = tested on: L02; experiment: Induction of morphological changes in human L02 cells assessed as accumulation of cytoplasmic vacuoles at 4 uM after 24 hrs by optical microscopic method; assay type: cell-based; details: l02, 24 h; summary of the method: as §3
[22] = tested on: HepG2; experiment: Induction of cell death in human HepG2 cells assessed as reduction in cell viability after 24 hrs in presence of z-VAD-fmk by MTT assay; assay type: functional, cell-based
Summary of the method: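 HepG2 cells pretreated with 20 μM z-VAD-fmk for 2 h, then exposed to a range of doses. Viability measured by MTT: 4 h at 37 °C, formazan in DMSO, absorbance at 570 nm.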

[23] = Drug uptake in human HepG2 cells mitochondria at 5 uM after 12 hrs by HPLC analysis; assay type: ADME; details: hepg2, 12 h
Summary of the method: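 HepG2 cells given 5 μM for 12 h, then homogenized in mitochondrial extraction reagent. Spun at 600 g, 4 °C, 10 min; supernatant spun again at 11000 g, 4 °C, 10 min, and the pellet taken as mitochondria. Drug content by HPLC on a C18 column with methanol–0.1% acetic acid (80:20), detection at 265 nm. Run thrice.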

IC50 [13]: 3.34 µM | Activity [21]: Active | Drug uptake [23]: 66.3 µM
SMILES: C=CCc1ccc(O)c(-c2ccc(OCCCCCc3c4[n+](cc5c(OC)c(OC)ccc35)CCc3cc5c(cc3-4)OCO5)c(CC=C)c2)c1.[I-]
Activity [1]: Dose-dependent effect | selectivity ratio [2]: 2.8 | Activity [3]: inactive | viability at 1 µM [4]: 93.3% | viability at 4 µM [5]: 73.3% | IC50 [6]: 4.61 µM | Activity [7]: 7.91% | Activity [8]: 0.41% | Activity [9]: Active | Activity [10]: 19.9% | Activity [11]: Active | growth inhibition (GI) [12]: Active | Activity [14]: Active | Activity [15]: 3.03% | Activity [16]: Active | Activity [17]: Active | Activity [18]: Active | Activity [19]: 0.13% | Activity [20]: 3.27% | Activity [22]: Active
